Legend:
[1] = Selectivity index, ratio of EC50 for agonist activity at human S1P3 receptor expressed in EDG3-Ga15-bla HEK293T cell membranes to EC50 for agonist activity at human S1P1 receptor expressed in CHO cell membranes; format: cell-based
Outline: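 S1P3/S1P1 ratio of GTPγ[35S] EC50s. Membranes from EDG3-Ga15-bla HEK293T (S1P3) or S1P1/CHO cells, […], 0.2 nM final [35S]GTP. HEPES pH 7.5 buffer with MgCl2, NaCl, EGTA, DTT, GDP, BSA and saponin. 45 min at room temperature, filtration read-out. Each EC50 taken at 50% of the compound's own Ymax.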

Rattus norvegicus [2] = assay: Reduction in circulating lymphocytes in Lewis rat at 1 mg/kg, po after 4 hrs; format: functional
Outline: (§1)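 Healthy Lewis rats dosed orally with test article as solution or suspension in vehicle, or vehicle alone. Blood drawn at 4 h and 24 h. Circulating lymphocyte percentage measured by hematology analyzer, expressed as reduction versus the vehicle group. Group average, n = 3–4.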

Plasma = assay: Ratio of plasma concentration Lewis rat at 1 mg/kg, po after 4 hrs to plasma concentration Lewis rat at 1 mg/kg, po after 24 hrs; format: ADME, organism-based; settings: in vivo
Outline: (§2)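 Lewis rats given 1.0 mg/kg orally as solution or suspension in vehicle. Plasma drug concentration measured in blood drawn at 4 h and 24 h; 4 h/24 h ratio taken from these values.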

[3] = target: Sphingosine 1-phosphate receptor 3 (Homo sapiens, UniProt Q99500); assay: Agonist activity at human S1P3 receptor expressed in EDG3-Ga15-bla HEK293T cell membranes assessed as stimulation of [35S]GTPgamma binding incubated for 45 mins by liquid scintillation counting method; design: species or system HEK-293T
Outline: (§3)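 Membranes from S1P1/CHO cells (S1P1) or EDG3-Ga15-bla HEK293T cells (S1P3), final protein […], with 3-fold compound dilutions. Buffer: 20 mM HEPES pH 7.5, 10 mM MgCl2, 150 mM NaCl, 1 mM EGTA, 1 mM DTT, GDP, 0.1% fatty acid free BSA, saponin. [35S]GTP 0.2 nM final. Room temperature, 45 min. Filtered, washed with water, dried 60 °C. EC50 taken at 50% of each compound's Ymax.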

[4] = Plasma concentration Lewis rat at 1 mg/kg, po after 4 hrs; format: ADME, organism-based; outline: as §2
Rattus norvegicus [5] = assay: Reduction in circulating lymphocytes in Lewis rat at 1 mg/kg, po after 24 hrs; format: functional; outline: as §1
[6] = Plasma concentration Lewis rat at 1 mg/kg, po after 24 hrs; format: ADME, organism-based; outline: as §2
[7] = target: Sphingosine 1-phosphate receptor 1 (Homo sapiens, UniProt P21453); assay: Agonist activity at human S1P1 receptor expressed in CHO cell membranes assessed as stimulation of [35S]GTPgamma binding incubated for 45 mins by liquid scintillation counting method; outline: as §3
Sequence of Sphingosine 1-phosphate receptor 1 (P21453 whole entry): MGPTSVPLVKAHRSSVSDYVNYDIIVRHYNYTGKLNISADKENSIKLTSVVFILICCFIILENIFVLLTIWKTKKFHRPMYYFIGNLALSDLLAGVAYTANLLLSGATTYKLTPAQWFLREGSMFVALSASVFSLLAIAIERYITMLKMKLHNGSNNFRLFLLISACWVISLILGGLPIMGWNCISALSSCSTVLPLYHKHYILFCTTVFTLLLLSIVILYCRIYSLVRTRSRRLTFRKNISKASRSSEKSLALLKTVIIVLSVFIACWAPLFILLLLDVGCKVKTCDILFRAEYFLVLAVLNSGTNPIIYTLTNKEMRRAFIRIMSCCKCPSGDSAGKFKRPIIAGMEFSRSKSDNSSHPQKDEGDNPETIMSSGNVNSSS

Sequence of Sphingosine 1-phosphate receptor 3 (Q99500 whole entry): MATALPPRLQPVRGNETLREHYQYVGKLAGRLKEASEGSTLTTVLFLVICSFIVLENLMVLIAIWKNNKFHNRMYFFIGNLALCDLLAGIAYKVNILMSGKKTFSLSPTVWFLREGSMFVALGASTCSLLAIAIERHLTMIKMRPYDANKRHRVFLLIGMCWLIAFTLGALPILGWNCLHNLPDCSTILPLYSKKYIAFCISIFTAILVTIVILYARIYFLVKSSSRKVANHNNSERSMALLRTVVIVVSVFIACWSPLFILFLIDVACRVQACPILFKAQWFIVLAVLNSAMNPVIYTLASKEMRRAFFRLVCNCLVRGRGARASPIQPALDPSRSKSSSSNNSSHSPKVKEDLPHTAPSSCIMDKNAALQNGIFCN

Ratio (Plasma) | EC50 [3] [µM] | concentration at 4 h [4] [nM] | concentration at 24 h [6] [nM] | EC50 [7] [µM] | Structure (SMILES) | Ratio EC50 [1] | inhibition in vivo at 1 mg/kg (Rattus norvegicus [2]) [%] | inhibition in vivo at 1 mg/kg (Rattus norvegicus [5]) [%]
22 | 8.2 | 686 | 31 | – | CC(C)c1c(-c2nc(-c3ccc(CN4CC(C(=O)O)C4)cc3)no2)noc1-c1ccccn1 | 8200 | 84 | 64
12 | 0.63 | 318 | 26 | 0.00021 | CCCc1c(-c2ccccn2)noc1-c1nc(-c2ccc(CN3CC(C(=O)O)C3)cc2)no1 | 3000 | 82 | 85
3 | – | 2130 | – | – | O=C(O)C1CN(Cc2ccc(-c3noc(-c4onc(-c5ccccc5)c4C(F)(F)F)n3)cc2)C1 | – | 78 | 91

From ChEMBL document CHEMBL3792331, “Identification and synthesis of potent and selective pyridyl-isoxazole based agonists of sphingosine-1-phosphate 1 (S1P1)” (Bioorg Med Chem Lett, 2016)
